Assays:
[1] = test system: Hamster; assay: Hypolipidemic effect in Bio F1B hamster fed with high fat and cholesterol diet assessed as LDL-cholesterol level at 30 mg/kg, po relative to control; format: functional, Cricetinae
[2] = Plasma concentration in CE-2 chow diet-fed golden Syrian hamster at 100 mg/kg, po after 3 hrs by HPLC-LC-MS/MS method; format: ADME, organism-based, Mesocricetus auratus
In short: (§1)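 Hamsters on chow diet received a single oral dose of 100 mg/kg. Heparin plasma was drawn from a forearm vein at 0.5, 1, 2, 3, 4, 6, 8, 10 and 24 h after dosing. Concentrations of parent drug and its carboxylic acid metabolite were measured in plasma.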

[3] = test system: Hamster; assay: Hypolipidemic effect in Bio F1B hamster fed with high fat and cholesterol diet assessed as HDL-cholesterol level at 10 mg/kg, po relative to control; format: functional, Cricetinae
[4] = Plasma concentration in CE-2 chow diet-fed golden Syrian hamster at 100 mg/kg, po after 6 hrs by HPLC-LC-MS/MS method; format: ADME, organism-based, Mesocricetus auratus; in short: as §1
[5] = test system: Hamster; assay: Hypolipidemic effect in Bio F1B hamster fed with high fat and cholesterol diet assessed as total cholesterol level at 100 mg/kg, po relative to control; format: functional, Cricetinae
[6] = test system: Hamster; assay: Increase in ABCG8 gene expression in Bio F1B hamster intestine at 100 mg/kg, po; format: functional, Cricetinae
In short: (§2)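 Bio F1B hamsters were fed a high-fat, high-cholesterol diet and dosed orally. Gene expression was measured in intestine (ABCA1, ABCG5, ABCG8) and in peripheral blood (ABCA1).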

[7] = Plasma concentration in CE-2 chow diet-fed golden Syrian hamster assessed as 4-(4-(1,1,1,3,3,3-Hexafluoro-2-hydroxypropan-2-yl)-2,6-di-n-propylphenoxy)-butanoic acid level at 100 mg/kg, po after 4 hrs by HPLC-LC-MS/MS method; format: ADME, organism-based, Mesocricetus auratus; details: in vivo; in short: as §1
[8] = Plasma concentration in CE-2 chow diet-fed golden Syrian hamster assessed as 4-(4-(1,1,1,3,3,3-Hexafluoro-2-hydroxypropan-2-yl)-2,6-di-n-propylphenoxy)-butanoic acid level at 100 mg/kg, po after 10 hrs by HPLC-LC-MS/MS method; format: ADME, organism-based, Mesocricetus auratus; details: in vivo; in short: as §1
[9] = test system: Hamster; assay: Effect in lipid profiles in Bio F1B hamster fed with high fat and cholesterol diet assessed as triglyceride level at 30 mg/kg, po relative to control; format: organism-based; details: cricetinae, in vivo
[10] = test system: Hamster; assay: Hypolipidemic effect in Bio F1B hamster fed with high fat and cholesterol diet assessed as lipid-accumulation area in aortic arch at 30 mg/kg, po relative to control; format: functional, Cricetinae
[11] = Plasma concentration in CE-2 chow diet-fed golden Syrian hamster assessed as 4-(4-(1,1,1,3,3,3-Hexafluoro-2-hydroxypropan-2-yl)-2,6-di-n-propylphenoxy)-butanoic acid level at 100 mg/kg, po after 1 hr by HPLC-LC-MS/MS method; format: ADME, organism-based, Mesocricetus auratus; details: in vivo; in short: as §1
[12] = test system: Hamster; assay: Increase in ABCA1 gene expression in Bio F1B hamster peripheral blood at 10 mg/kg, po; format: functional, Cricetinae
[13] = test system: Hamster; assay: Hypolipidemic effect in Bio F1B hamster fed with high fat and cholesterol diet assessed as LDL-cholesterol level at 100 mg/kg, po relative to control; format: functional, Cricetinae
[14] = test system: Hamster; assay: Increase in ABCG8 gene expression in Bio F1B hamster intestine at 30 mg/kg, po; format: functional, Cricetinae; in short: as §2
[15] = Plasma concentration in CE-2 chow diet-fed golden Syrian hamster assessed as 4-(4-(1,1,1,3,3,3-Hexafluoro-2-hydroxypropan-2-yl)-2,6-di-n-propylphenoxy)-butanoic acid level at 100 mg/kg, po after 2 hrs by HPLC-LC-MS/MS method; format: ADME, organism-based, Mesocricetus auratus; details: in vivo; in short: as §1
[16] = test system: Hamster; assay: Hypolipidemic effect in Bio F1B hamster fed with high fat and cholesterol diet assessed as LDL-cholesterol level at 10 mg/kg, po relative to control; format: functional, Cricetinae
[17] = test system: Hamster; assay: Increase in ABCA1 gene expression in Bio F1B hamster peripheral blood at 100 mg/kg, po; format: functional, Cricetinae; in short: as §2
[18] = Plasma concentration in CE-2 chow diet-fed golden Syrian hamster assessed as 4-(4-(1,1,1,3,3,3-Hexafluoro-2-hydroxypropan-2-yl)-2,6-di-n-propylphenoxy)-butanoic acid level at 100 mg/kg, po after 0.5 hrs by HPLC-LC-MS/MS method; format: ADME, organism-based, Mesocricetus auratus; details: in vivo; in short: as §1
[19] = test system: Hamster; assay: Increase in ABCA1 gene expression in Bio F1B hamster intestine at 10 to 100 mg/kg, po; format: functional, organism-based; details: Cricetinae
[20] = test system: Hamster; assay: Increase in ABCG5 gene expression in Bio F1B hamster intestine at 10 mg/kg, po; format: functional, Cricetinae
[21] = test system: Hamster; assay: Hypolipidemic effect in Bio F1B hamster fed with high fat and cholesterol diet assessed as total cholesterol level at 10 mg/kg, po relative to control; format: functional, Cricetinae
[22] = test system: Hamster; assay: Effect in lipid profiles in Bio F1B hamster fed with high fat and cholesterol diet assessed as triglyceride level at 100 mg/kg, po relative to control; format: organism-based; details: cricetinae, in vivo
[23] = test system: Hamster; assay: Increase in ABCA1 gene expression in Bio F1B hamster intestine at 10 mg/kg, po; format: functional, Cricetinae
[24] = test system: Hamster; assay: Hypolipidemic effect in Bio F1B hamster fed with high fat and cholesterol diet assessed as total cholesterol level at 30 mg/kg, po relative to control; format: functional, Cricetinae
[25] = Plasma concentration in CE-2 chow diet-fed golden Syrian hamster at 100 mg/kg, po after 2 hrs by HPLC-LC-MS/MS method; format: ADME, organism-based, Mesocricetus auratus; in short: as §1
[26] = Plasma concentration in CE-2 chow diet-fed golden Syrian hamster assessed as 4-(4-(1,1,1,3,3,3-Hexafluoro-2-hydroxypropan-2-yl)-2,6-di-n-propylphenoxy)-butanoic acid level at 100 mg/kg, po after 6 hrs by HPLC-LC-MS/MS method; format: ADME, organism-based, Mesocricetus auratus; details: in vivo; in short: as §1
[27] = test system: Hamster; assay: Increase in ABCG8 gene expression in Bio F1B hamster intestine at 10 mg/kg, po; format: functional, Cricetinae
[28] = Plasma concentration in CE-2 chow diet-fed golden Syrian hamster assessed as 4-(4-(1,1,1,3,3,3-Hexafluoro-2-hydroxypropan-2-yl)-2,6-di-n-propylphenoxy)-butanoic acid level at 100 mg/kg, po after 24 hrs by HPLC-LC-MS/MS method; format: ADME, organism-based, Mesocricetus auratus; details: in vivo; in short: as §1
[29] = test system: Hamster; assay: Hypolipidemic effect in Bio F1B hamster fed with high fat and cholesterol diet assessed as lipid-accumulation area in aortic arch at 10 mg/kg, po relative to control; format: functional, Cricetinae
[30] = test system: Hamster; assay: Hypolipidemic effect in Bio F1B hamster fed with high fat and cholesterol diet assessed as HDL-cholesterol level at 30 mg/kg, po relative to control; format: functional, Cricetinae
[31] = Cmax in CE-2 chow diet-fed golden Syrian hamster at 100 mg/kg, po after 6 hrs by HPLC-LC-MS/MS method; format: ADME, organism-based, Mesocricetus auratus; set-up: dose 100 mg/kg, route oral; details: in vivo; in short: as §1
[32] = Plasma concentration in CE-2 chow diet-fed golden Syrian hamster assessed as 4-(4-(1,1,1,3,3,3-Hexafluoro-2-hydroxypropan-2-yl)-2,6-di-n-propylphenoxy)-butanoic acid level at 100 mg/kg, po after 8 hrs by HPLC-LC-MS/MS method; format: ADME, organism-based, Mesocricetus auratus; details: in vivo; in short: as §1
[33] = test system: Hamster; assay: Increase in ABCG5 gene expression in Bio F1B hamster intestine at 30 mg/kg, po; format: functional, Cricetinae; in short: as §2
[34] = Plasma concentration in CE-2 chow diet-fed golden Syrian hamster at 100 mg/kg, po after 10 hrs by HPLC-LC-MS/MS method; format: ADME, organism-based, Mesocricetus auratus; in short: as §1

concentration at 3 h [2]: 290 nM | concentration at 6 h [4]: 630 nM | Cp [7]: 529 ng/mL | Cp [8]: 560 ng/mL | Activity [9]: 145% | Cp [11]: 202 ng/mL | Cp [15]: 375 ng/mL | Cp [18]: 52 ng/mL | Activity [22]: 112% | concentration at 2 h [25]: 320 nM | Cp [26]: 641 ng/mL | Cp [28]: 528 ng/mL | Cmax [31]: 600 nM | Cp [32]: 979 ng/mL | concentration at 10 h [34]: 110 nM
Structure (SMILES): CCCc1cc(C(O)(C(F)(F)F)C(F)(F)F)cc(CCC)c1OCCCCN1C(=O)NC(C)(c2ccc(OC(C)C)cc2)C1=O (centres undefined)
Activity [1]: 91% | Activity [3]: 98% | Activity [5]: 53% | fold change (FC) [6]: 1.3 | Activity [10]: 84% | fold change (FC) [12]: 1 | Activity [13]: 45% | fold change (FC) [14]: 1.4 | Activity [16]: 94% | fold change (FC) [17]: 1 | Activity [19]: Dose-dependent effect | fold change (FC) [20]: 1.2 | Activity [21]: 87% | fold change (FC) [23]: 2.1 | Activity [24]: 96% | fold change (FC) [27]: 1.3 | Activity [29]: 86% | Activity [30]: 92% | fold change (FC) [33]: 1.5

Reference: ChEMBL document CHEMBL3588803, “Design, synthesis and pharmacology of 1,1-bistrifluoromethylcarbinol derivatives as liver X receptor β-selective agonists” (Bioorg Med Chem Lett, 2015)
